Measured values reported in the EternaBench riboswitch data.

Tested on: MS2 coat protein
Assay: apparent Kd, MS2 coat protein; higher = weaker binding; RNA-MaP array; FMN 200 µM where present
In short: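 Two titrations, one without ligand and one with constant ligand, were run with SNAP-549-labelled MS2 coat protein from 0.7 or 1.5 nM, doubling to 3 µM. The targets were designs transcribed by stalled E. coli RNA polymerase on Illumina sequencing-chip clusters, in 100 mM Tris-HCl pH 7.5, 80 mM KCl, 4 mM MgCl2, BSA, DTT, yeast tRNA and Tween-20. The apparent Kd is the median of filtered per-cluster binding-curve fits, with green signal normalised to red-channel RNA signal and control-cluster median Fmax.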

[1] = designed as: OFF switch for flavin mononucleotide, no ligand
[2] = ligand present: flavin mononucleotide, designed as: OFF switch for flavin mononucleotide
[3] = designed as: ON switch for flavin mononucleotide, no ligand
[4] = ligand present: flavin mononucleotide, designed as: ON switch for flavin mononucleotide

Row | Sequence | apparent Kd [1] | apparent Kd [2] | apparent Kd [3] | apparent Kd [4]
1 | UGUGCGUUGAUCUUCGAUCGGUGUACAUGAGGAUCACCCAUGUAGGAUAUUCAAAGACGCAGAUAGGAGAAGGACAUUGGUUUU | 16.8 nM | 20 nM |  | 
2 | GCGAUGUUAGGAUAUUGCAUGUAGUGGGUUCCCAGCUGCGUUAAGAAGGGACAUGAGGAUCACCCAUGUGAUGA | 497 nM | 384 nM |  | 
3 | UCAUGAUGGAAGAAGGGAGUCGUGCAUGACAACUCAGGAUAUUUCACAUGAGGAUCACCCAUGUCGAAGUAACAGUGUUGAUCA | 23.9 nM | 45.8 nM |  | 
4 | AUAGCAACAUGAGGAUCACCCAUGUAGGAUAUCGCUAUUGUAAUCAUGAAACAUGAUUACAAUAGCGAGAAGGACAUAUGCUAA | 7.84 nM | 10.2 nM |  | 
5 | GAAUAAUUGAUCCUUUUUUAUUACAUGAGGAUCACCCAUGUGCAGGAUAUCGAUUAUUAUAGUUUCGAGAAGGGCAAGAACUAU | 27.5 nM | 128 nM |  | 
6 | AACUGCGCAUGAGGAUAUCCCGGACAUGAGGAUCACCCAUGUAAGCACAAGGGAGAAGGCAUGUGCCUCAAUUAGUUCCCACAA |  |  | 61.9 nM | 7.08 nM
7 | UUUUUAAAUAUAGGAUAUGGAAACAUGAGGAUCACCCAUGUAUGAUAAGAUAAAUUAUGAUAUAGCCAGAAGGAUACAAUUUUU |  |  | 31.9 nM | 38.6 nM
8 | CAGACCUACGCAGGAUAUCUUGGGUGUUUCAUGGCAAGAGUCGGUACAUGAGGAUCACCCAUGUAAGAGAAGGGCGUUGCUAAA | 404 nM | 83 nM |  | 
9 | UGUAUGGACAGAGGAUAUACGUGCUAGAGAUACUAGCAAAUAAUCCUUACAUGAGGAUCACCCAUGUAGAAGGCUGUCCAUACU | 20.1 nM | 46.5 nM |  | 
10 | UGGGAGCGAUAGAAGGCCGGGUUUCACAUGAGGAUCACCCAUGUGCGGGCCCUCUGUUGAAGGCUGGAGGAUAUAUCGUGCGGA | 14.5 nM | 7.39 nM |  | 
11 | GAGAAGUCAGGAUAUGCUGCUCGUCACUUGCGUGAUGAGUAGCAGAAGGGACAUGAGGAUCACCCAUGUGGAAA | 107 nM | 202 nM |  | 
12 | UGCUAAUUGUAGAAGGGUGACAUGAGGAUCACCCAUGUUCACAUGCGAUUUACGGCGCAUGUUCCACAGGAUAUACAGUUGAGU |  |  | 342 nM | 60.1 nM
13 | UUAAUGUGAGGAUAUCAAGUGUGAUAGAGUAAUGGUAAAUAUGAGAAGGCACAUGAGGAUCACCCAUGUUCUUC | 15.7 nM | 17.4 nM |  | 
14 | GGUUGGCGAGGAUAUACAUGAGGAUCACCCAUGUGGUCCUGCGGUGGUGUCGCCCUUUGUAGAAGGCGCGGGUC | 59.1 nM | 56.6 nM |  | 
15 | GAGCGAAAGCUCAAUGUCGAUAGCAGAAGGACAUGAAAACAUGAAAAUACAUGAGGAUCACCCAUGUAGGAUAUGCUAUCGACU | 6.7 nM | 24.3 nM |  | 
16 | GCUGACGAUGUAGGAUAUCAGUAUAAUAAAUACUGAGAAGGACAUGAGGAUCACCCAUGUAAAAUCCCGUCAGCGAGGAAACUC | 17.1 nM | 23.8 nM |  | 
17 | GGAUAGGACAGAGGAUAUACGUGCUCGAGAUACUAGCAAAAUUUCCUCACAUGAGGAUCACCCAUGUAGAAGGCUGUCCUAUCG | 28.7 nM | 255 nM |  | 
18 | CUUAGACAUGAGGAUCACCCAUGUGAGGAUAUGAUGCGAUCGUGCUGACAUGAUCGCAUCAGAAGGCACAAAUG | 141 nM | 173 nM |  | 
19 | AAAUAGUUAGGAUAUACAUGAGGAUCACCCAUGUGGACUUAUGGCGAUUAAUUUAGUGGUAGAAGGGACUCAAA | 53.8 nM | 51.4 nM |  | 
20 | AACAAUCUAUCUGAGGAUAUCAUGAAAAAAACAUGAGGAUCACCCAUGUGCAGGAAAACUGCAUAUGAGAAGGCAGAUAGAUUGU |  |  | 603 nM | 26.2 nM
21 | GGAUCGAGUGUGAGGAUAUGCUGGUCCUUGGAUCAGCAGAAGGCACAUGAGGAUCACCCAUGUCCAAGCGGUCC | 152 nM | 701 nM |  | 

Row | Sequence | apparent Kd [1] | apparent Kd [2] | apparent Kd [3] | apparent Kd [4]
22 | ACAUGAGGAUCACCCAUGUAUACAUAGGAUAUUGGUGAUCAGGCAUGUUUUACAGGAUAUGUCUGCGAGAAGGAUGCACGUUGC |  |  | 810 nM | 452 nM
23 | GGAAAACAUGAGGAUCACCCAUGUGAGGAUAUCGAUGUCCAAAAAAAGGUGCGGGACUCGAGAAGGCACUUGGA | 55.6 nM | 47 nM |  | 
24 | CCCAAACUUGGGCUUGGUGGUGCAUAGGAUAUCCUUGAACAUGAGGAUCACCCAUGUACAACUGUGGAGAAGGGUGCAGGGCCU |  |  | 372 nM | 111 nM
25 | AAAAUGCAAGGAUAUACAUGAGGAUCACCCAUGUAGAAGGAAGCGAGGGUUUCCUGCUGUAGAAGGUGCUACAG | 23 nM | 20.5 nM |  | 
26 | GUCAGCUCGUGAGGAUAUACAACACUGCUUCGGCAGGGUAUUAAGAUCACAUGAGGAUCACCCAUGUAGAAGGCACGAGCUGAU | 12.7 nM | 173 nM |  | 
27 | ACCAUGUAAGGAUAUGCGCGGCCCUAAAUCAAUGAGCAAGCGCAGAAGGUACAUGAGGAUCACCCAUGUCACCG | 16.6 nM | 51.4 nM |  | 
28 | GUAGCUACAUGAGGAUCACCCAUGUAGGAUAUCGCUAUUGUAAUCAUGUUACAUGAUUACAAUAGCGAGAAGGACGUGUGCUAC | 9.03 nM | 10.4 nM |  | 
29 | CGUUCGUGAGGAUAUUGUGGAAUUGACAUGAGGAUCACCCAUGUGGCCAUUGUCGACUCGCAAGAAGGCAUAGAUU | 54.2 nM | 189 nM |  | 
30 | AAAUAGGCAGGAUAUACAUGAGGAUCACCCAUGUGCCUAUGAAAGGUAAUUUUGAAAGGUAGAAGGGCCUAAAA | 10.5 nM | 12.1 nM |  | 
31 | ACAUGUUAUGUAGGAUAUUAUACACAUGAGGAUCACCCAUGUAACCGGAGGCUUUACUAUGAGUAUGAGAAGGGUAUGAACAUG | 138 nM | 145 nM |  | 
32 | ACGCAUUGCCUUUGGUAGUGCGUAACAUGAGGAUCACCCAUGUAGGAUAUGGUAGGCUUUGCUUACCAGAAGGACAUUAUAAAC | 29.3 nM | 48.5 nM |  | 
33 | GGAGCACACAUUAACAUGAGGAUCACCCAUGUCAAAAGACAUGAGGAUAUGGAUCCGAAAAGCAUCCAGAAGGCAUGGUGCUCC |  |  | 567 nM | 184 nM
34 | UGUCGGAGCAGAGGAUAUUACAUGAGGAUCACCCAUGUAUGAACCAAUAGCUGAAAACAGCAAUGUAAGAAGGCUGCUCCGACA | 11.5 nM | 176 nM |  | 
35 | CCAGUGCGGGUGGUAUGGCUAACAUGAGGAUCACCCAUGUUGCAGGAUAUCGGCCAGAUUGGGCGCGAGAAGGGCAACGCUGAA | 86.6 nM | 32.6 nM |  | 
36 | UCAUGUUAGCAGGAUAUGCUAUUUAUCUUUUAUGCAGAAGGGCUUACAUGAGGAUCACCCAUGUAUUAAGUCUU | 18.9 nM | 52.5 nM |  | 
37 | AUUUAUUAGUAAGGAUAUACUAGCGAUUAGCUUGUAGAAGGUACAGUCUUAUGUAUAGCAUGUUAACAUGAGGAUCACCCAUGU |  |  | 23.2 nM | 13.1 nM
38 | ACAUGAUAUGUAGGAUAUCACAACAUGAGUUUUAUUAUUGUUAUUUAUGAUUGAGAAGGACAUUUACAUGAGGAUCACCCAUGU | 17.8 nM | 12.3 nM |  | 
39 | GCGUCAGGAGGAUAUACAUGAGGAUCACCCAUGUAACACGGGAUCGUCGUUUAGUAGAGUAGAAGGCCUAUUGU | 64.1 nM | 106 nM |  | 
40 | UGAAUCUAGUAAGGAUAUACACGAGAUACAAGUGUAGAAGGUACUUACAUGAGGAUCACCCAUGUAUACAUGGAUAAUAGAUAU |  |  | 291 nM | 182 nM
41 | UGUUCUAUGUAGAAGGCCCAUAUCUGUACUUAGGGAGGAUAUACAUGAGGAUCACCCAUGUGUAGAGCUGGUGGACUGGACAGC | 20.9 nM | 32.5 nM |  | 
42 | GUGGUUGUCGUAGGAUAUGUAGGAUAUUCCUACAUGAGGAUCACCCAUGUUCGCAUGGAAGAAGGAUAGAAGGACGAUGACCAG |  |  | 76.7 nM | 388 nM
